Assay results from ChEMBL document CHEMBL1138217, “Rapid discovery and structure-activity profiling of novel inhibitors of human immunodeficiency virus type 1 protease enabled by the copper(I)-catalyzed synthesis of 1,2,3-triazoles and their further functionalization” (J Med Chem, 2006).

Target: Human immunodeficiency virus type 1 protease (Human immunodeficiency virus 1) (UniProt Q72874)
Experiment: Inhibition of HIV1 protease at 5 uM
Summary of the method: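 Crude click-reaction DMSO mixtures (azide-alkyne, CuSO4 with copper turning, 1:1 tBuOH/H2O, 50 °C, 5 days) diluted to 5 µM in 0.1 M MES, 0.2 M NaCl, pH 5.25, 5% glycerol; HIV-1 protease 20 µg/mL plus fluorogenic substrate 50 µM added; fluorescence read directly in microplate; percent inhibition; TL-3 100 nM positive control.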

inhibition | Compound
35% | O=C(N[C@@H](Cc1ccccc1)[C@H](Cc1ccccc1)n1cc(CN2CCN(C(=O)OCc3ccccc3)CC2)nn1)OC1CCCC1
70% | O=C(N[C@@H](Cc1ccccc1)[C@H](Cc1ccccc1)n1cc(CN2CCC(Cc3ccccc3)CC2)nn1)OC1CCCC1
87% | Cc1cccc(N2CCN(Cc3cn([C@@H](Cc4ccccc4)[C@H](Cc4ccccc4)NC(=O)OC4CCCC4)nn3)CC2)c1
85% | Cc1ccc(Cl)cc1N1CCN(Cc2cn([C@@H](Cc3ccccc3)[C@H](Cc3ccccc3)NC(=O)O[C@H]3CCOC3)nn2)CC1
69% | Cc1ccc(Cl)cc1N1CCN(Cc2cn([C@@H](Cc3ccccc3)[C@H](Cc3ccccc3)NC(=O)OCC3CC3)nn2)CC1
66% | Cc1ccc(Cl)cc1N1CCN(Cc2cn([C@@H](Cc3ccccc3)[C@H](Cc3ccccc3)NC(=O)OC3CCCCC3)nn2)CC1
29% | Cc1ccc(Cl)cc1N1CCN(Cc2cn([C@@H](Cc3ccccc3)[C@H](Cc3ccccc3)NC(=O)OCc3ccccc3)nn2)CC1
34% | O=C(N[C@@H](Cc1ccccc1)[C@H](Cc1ccccc1)n1cc(CN2CCC(O)(c3cccc(C(F)(F)F)c3)CC2)nn1)OC1CCCC1
25% | Cc1ccc(Cl)cc1N1CCN(Cc2cn([C@@H](Cc3ccccc3)[C@H](Cc3ccccc3)NC(=O)c3ccco3)nn2)CC1
73% | Cc1ccc(Cl)cc1N1CCN(Cc2cn([C@@H](Cc3ccccc3)[C@H](Cc3ccccc3)NC(=O)OCC(C)C)nn2)CC1
82% | O=C(N[C@@H](Cc1ccccc1)[C@H](Cc1ccccc1)n1cc(CN2CCN(c3ccccc3)CC2)nn1)OC1CCCC1
19% | Cc1ccc(Cl)cc1N1CCN(Cc2cn([C@@H](Cc3ccccc3)[C@H](Cc3ccccc3)NC(=O)NC(C)C)nn2)CC1
86% | Cc1c(Cl)cccc1N1CCN(Cc2cn([C@@H](Cc3ccccc3)[C@H](Cc3ccccc3)NC(=O)OC3CCCC3)nn2)CC1
15% | Cc1ccc(Cl)cc1N1CCN(Cc2cn([C@@H](Cc3ccccc3)[C@H](Cc3ccccc3)NC(=O)NC3CCCCC3)nn2)CC1
41% | CCOC(=O)N[C@@H](Cc1ccccc1)[C@H](Cc1ccccc1)n1cc(CN2CCN(c3cc(Cl)ccc3C)CC2)nn1
76% | Cc1ccc(Cl)cc1N1CCN(Cc2cn([C@@H](Cc3ccccc3)[C@H](Cc3ccccc3)NC(=O)OCC3CCCC3)nn2)CC1
41% | Cc1ccc(Cl)cc1N1CCN(Cc2cn([C@@H](Cc3ccccc3)[C@H](Cc3ccccc3)NC(=O)OCC3CCCO3)nn2)CC1 (stereo not given in full)
31% | Cc1ccc(Cl)cc1N1CCN(Cc2cn([C@@H](Cc3ccccc3)[C@H](Cc3ccccc3)NC(=O)Oc3ccccc3)nn2)CC1
55% | Cc1cccc(N2CCN(Cc3cn([C@@H](Cc4ccccc4)[C@H](Cc4ccccc4)NC(=O)OC4CCCC4)nn3)CC2C)c1 (stereo not given in full)
75% | Cc1ccc(Cl)cc1N1CCN(Cc2cn([C@@H](Cc3ccccc3)[C@H](Cc3ccccc3)NC(=O)OCC3CCC3)nn2)CC1
29% | O=C(N[C@@H](Cc1ccccc1)[C@H](Cc1ccccc1)n1cc(CN2CCN(Cc3ccc4c(c3)OCO4)CC2)nn1)OC1CCCC1
51% | CC(C)(C)OC(=O)N1CCN(Cc2cn([C@@H](Cc3ccccc3)[C@H](Cc3ccccc3)NC(=O)OC3CCCC3)nn2)CC1
67% | O=C(N[C@@H](Cc1ccccc1)[C@H](Cc1ccccc1)n1cc(CN2CCC(c3ccccc3)CC2)nn1)OC1CCCC1
12% | O=C(N[C@@H](Cc1ccccc1)[C@H](Cc1ccccc1)n1cc(CN2CCN(c3ccncc3)CC2)nn1)OC1CCCC1
75% | Cc1ccc(Cl)cc1N1CCN(Cc2cn([C@@H](Cc3ccccc3)[C@H](Cc3ccccc3)NC(=O)OC3CCC3)nn2)CC1
26% | CCN1CCN(Cc2cn([C@@H](Cc3ccccc3)[C@H](Cc3ccccc3)NC(=O)OC3CCCC3)nn2)CC1
19% | Cc1ccc(Cl)cc1N1CCN(Cc2cn([C@@H](Cc3ccccc3)[C@H](Cc3ccccc3)NC(=O)NC3CCCC3)nn2)CC1
86% | O=C(N[C@@H](Cc1ccccc1)[C@H](Cc1ccccc1)n1cc(CN2CCN(c3ccc(Cl)c(Cl)c3)CC2)nn1)OC1CCCC1

inhibition | Compound
20% | O=C(N[C@@H](Cc1ccccc1)[C@H](Cc1ccccc1)n1cc(CN2CCC(O)(c3ccccc3)CC2)nn1)OC1CCCC1
64% | O=C(N[C@@H](Cc1ccccc1)[C@H](Cc1ccccc1)n1cc(CN2CCN(c3ccc(F)cc3)CC2)nn1)OC1CCCC1
63% | Cc1ccc(Cl)cc1N1CCN(Cc2cn([C@@H](Cc3ccccc3)[C@H](Cc3ccccc3)NC(=O)OC3CCCCCC3)nn2)CC1
85% | O=C(N[C@@H](Cc1ccccc1)[C@H](Cc1ccccc1)n1cc(CN2CCN(c3cccc(O)c3)CC2)nn1)OC1CCCC1
58% | O=C(N[C@@H](Cc1ccccc1)[C@H](Cc1ccccc1)n1cc(CN2CC=C(c3ccc(Cl)cc3)CC2)nn1)OC1CCCC1
36% | O=C(N[C@@H](Cc1ccccc1)[C@H](Cc1ccccc1)n1cc(CN2CCN(c3ccccn3)CC2)nn1)OC1CCCC1
48% | O=C(N[C@@H](Cc1ccccc1)[C@H](Cc1ccccc1)n1cc(CN2CCC(O)(c3ccc(Cl)c(C(F)(F)F)c3)CC2)nn1)OC1CCCC1
22% | O=C(N[C@@H](Cc1ccccc1)[C@H](Cc1ccccc1)n1cc(CN2CCN(C3CCCCC3)CC2)nn1)OC1CCCC1
28% | O=C(N[C@@H](Cc1ccccc1)[C@H](Cc1ccccc1)n1cc(CN2CCCC(c3ccccc3)C2)nn1)OC1CCCC1 (stereo not given in full)
28% | Cc1ccc(Cl)cc1N1CCN(Cc2cn([C@@H](Cc3ccccc3)[C@H](Cc3ccccc3)NC(=O)C3CCCC3)nn2)CC1
38% | COc1ccccc1N1CCN(Cc2cn([C@@H](Cc3ccccc3)[C@H](Cc3ccccc3)NC(=O)OC3CCCC3)nn2)CC1
26% | O=C(N[C@@H](Cc1ccccc1)[C@H](Cc1ccccc1)n1cc(CN2CCC(O)(c3ccc(Cl)cc3)CC2)nn1)OC1CCCC1
80% | Cc1ccccc1N1CCN(Cc2cn([C@@H](Cc3ccccc3)[C@H](Cc3ccccc3)NC(=O)OC3CCCC3)nn2)CC1
25% | COC(=O)N[C@@H](Cc1ccccc1)[C@H](Cc1ccccc1)n1cc(CN2CCN(c3cc(Cl)ccc3C)CC2)nn1
14% | O=C(N[C@@H](Cc1ccccc1)[C@H](Cc1ccccc1)n1cc(CN2CCN(c3cnccn3)CC2)nn1)OC1CCCC1
30% | Cc1ccc(Cl)cc1N1CCN(Cc2cn([C@@H](Cc3ccccc3)[C@H](Cc3ccccc3)NC(=O)Nc3ccc(F)cc3)nn2)CC1
27% | CCOC(=O)N1CCN(Cc2cn([C@@H](Cc3ccccc3)[C@H](Cc3ccccc3)NC(=O)OC3CCCC3)nn2)CC1
81% | O=C(N[C@@H](Cc1ccccc1)[C@H](Cc1ccccc1)n1cc(CN2CCN(c3ccc(F)cc3F)CC2)nn1)OC1CCCC1
53% | Cc1ccc(Cl)cc1N1CCN(Cc2cn([C@@H](Cc3ccccc3)[C@H](Cc3ccccc3)NC(=O)OCC3CCCCC3)nn2)CC1
25% | O=C(N[C@@H](Cc1ccccc1)[C@H](Cc1ccccc1)n1cc(CN2CCN(c3ncccn3)CC2)nn1)OC1CCCC1
76% | O=C(N[C@@H](Cc1ccccc1)[C@H](Cc1ccccc1)n1cc(CN2CCN(c3ccccc3Cl)CC2)nn1)OC1CCCC1
77% | O=C(N[C@@H](Cc1ccccc1)[C@H](Cc1ccccc1)n1cc(CN2CCN(c3ccc(Cl)cc3)CC2)nn1)OC1CCCC1
17% | Cc1ccc(Cl)cc1N1CCN(Cc2cn([C@@H](Cc3ccccc3)[C@H](Cc3ccccc3)NC(=O)C3CCCCC3)nn2)CC1
23% | O=C(N[C@@H](Cc1ccccc1)[C@H](Cc1ccccc1)n1cc(CN2CCC(n3c(=O)[nH]c4ccccc43)CC2)nn1)OC1CCCC1
93% | O=C(N[C@@H](Cc1ccccc1)[C@H](Cc1ccccc1)n1cc(CN2CCN(c3cccc(Cl)c3)CC2)nn1)OC1CCCC1
89% | O=C(N[C@@H](Cc1ccccc1)[C@H](Cc1ccccc1)n1cc(CN2CCN(c3cc(Cl)cc(Cl)c3)CC2)nn1)OC1CCCC1
48% | O=C(N[C@@H](Cc1ccccc1)[C@H](Cc1ccccc1)n1cc(CN2CCN(c3ccc(C(F)(F)F)cc3)CC2)nn1)OC1CCCC1

Compound | inhibition
O=C(N[C@@H](Cc1ccccc1)[C@H](Cc1ccccc1)n1cc(CN2CCN(c3cccc(C(F)(F)F)c3)CC2)nn1)OC1CCCC1 (stereo in doubt; (S,S)-11s) | 86%
O=C(N[C@@H](Cc1ccccc1)[C@H](Cc1ccccc1)n1cc(CN2CCC3(CC2)C(=O)NCN3c2ccccc2)nn1)OC1CCCC1 | 17%
O=C(N[C@@H](Cc1ccccc1)[C@H](Cc1ccccc1)n1cc(CN2CCN(c3cccc(C(F)(F)F)c3)CC2)nn1)OC1CCCC1 (stereo in doubt; (S,S)-7d) [listing 1 of 2 here] | 87%

Target: Human immunodeficiency virus type 1 protease (Human immunodeficiency virus 1, UniProt Q72874)
Experiment: Inhibition of HIV1 protease
Summary of the method: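 HIV-1 protease (SF-2-WTQ7K-Pr construct for the isolated inhibitors) at 20 µg/mL with 50 µM fluorogenic substrate Abz-Thr-Ile-Nle/Phe-(p-NO2)Gln-Arg-NH2, in 0.1 M MES, 0.2 M NaCl, pH 5.25, 5% (v/v) glycerol. Crude mixtures were screened at 5 µM as percent inhibition.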

Compound | Ki
CC(C)(C)OC(=O)N[C@@H](Cc1ccccc1)[C@H](Cc1ccccc1)N=[N+]=[N-] | 31000 nM
CC[C@@H](O)c1c(CN2CCN(c3cc(C)ccc3C)CC2)nnn1[C@@H](Cc1ccccc1)[C@H](Cc1ccccc1)NC(=O)OC1CCCC1 | 42 nM
O=C(N[C@@H](Cc1ccccc1)[C@H](Cc1ccccc1)n1cc(CN2CCN(c3cccc(C(F)(F)F)c3)CC2)nn1)OC1CCCC1 (stereo in doubt; (S,S)-7d) [listing 2 of 2 here] | 98 nM
Cc1ccc(Cl)cc1N1CCN(Cc2nnn([C@@H](Cc3ccccc3)[C@H](Cc3ccccc3)NC(=O)OC3CCCC3)c2CO)CC1 | 8 nM
CC[C@H](O)c1c(CN2CCN(c3cc(C)ccc3C)CC2)nnn1[C@@H](Cc1ccccc1)[C@H](Cc1ccccc1)NC(=O)OC1CCCC1 | 27 nM
Cc1ccc(C)c(N2CCN(Cc3nnn([C@@H](Cc4ccccc4)[C@H](Cc4ccccc4)NC(=O)OC4CCCC4)c3[Si](C)(C)C)CC2)c1 | > 2500 nM
Cc1ccc(C)c(N2CCN(Cc3nnn([C@@H](Cc4ccccc4)[C@H](Cc4ccccc4)NC(=O)OC4CCCC4)c3[C@@H](C)O)CC2)c1 | 25 nM
